How the values were obtained:
Format in all cases: functional
SH-SY5Y [1] = experiment: Neuroprotective activity against rotenone-oligomycin A-induced oxidative stress in human SH-SY5Y cells assessed as survival incubated with rot/oligo for 8 hrs followed by treated with compound at 0.3 uM for 16 hrs by MTT assay (Rvb =70.6 +/- 1.8%); conditions: read-out: Survival
How it was run: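 SH-SY5Y cells cultured 24 h, then exposed to rotenone/oligomycin A (30/10 μM) for 8 h at 37 °C. Stressor removed; compound in 1% FBS medium added for 16 h. DMSO-only control. MTT reduction (5 mg/mL, 2 h, 37 °C; OD 540 nm). Survival relative to untreated basal; mean ± SEM of five to seven cultures in triplicate.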

SH-SY5Y [2] = experiment: Neuroprotective activity against rotenone-oligomycin A-induced oxidative stress in human SH-SY5Y cells assessed as survival at 0.3 uM co-incubated rot/oligo for 24 hrs by MTT assay (Rvb =65.6 +/- 1.3%); conditions: read-out: Survival
SH-SY5Y [3] = experiment: Neuroprotective activity against rotenone-oligomycin A-induced oxidative stress in human SH-SY5Y cells assessed as protection incubated with rot/oligo for 8 hrs followed by treated with compound at 0.3 uM for 16 hrs by MTT assay relative to control
SH-SY5Y [4] = experiment: Neuroprotective activity against rotenone-oligomycin A-induced oxidative stress in human SH-SY5Y cells assessed as protection at 0.3 uM co-incubated rot/oligo for 24 hrs by MTT assay relative to control

`COc1ccc2[nH]cc(CCNC(C)=O)c2c1` [MELATONIN] was tested, and the viability at 0.3 µM (SH-SY5Y [1]) was 87.8%, the viability at 0.3 µM (SH-SY5Y [2]) was 82.5% and the Activity (SH-SY5Y [3]) was 58.3%. The Activity (SH-SY5Y [4]) was 44.7%.
